Assay outcomes from PubChem.
This is one part of a sample in which hits are shown more often than they occur.
T cruzi repl: inhibitors of intracellular T. cruzi growth, primary screen, luminescence, NIH3T3 host cells. T. cruzi beta-gal in NIH3T3, 90 h. inhibition, % (test concentration not listed). 300,000 compounds, 1.4% hits. AID 1885, 2009;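 active means mean inhibition across valid replicates above about 55%, limit read from the data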;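 further: signal also drops with host cell toxicity which is not excluded here; 0% = plate median of DMSO wells and 100% = zero luminescence signal; higher percent means less beta-gal luminescence so fewer parasites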
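assay system = mouse NIH/3T3 fibroblasts infected with β-gal-expressing T. cruzi Tulahuen C4 | input = 5,000 NIH/3T3 host cells per well | buffer or medium = DMEM plus 2% FBS | timing = 3 h host attachment, then at least 90 h co-culture | measured by = GalScreen luminescence, 60 min | evaluation = luminescence reflecting intracellular parasite burden, expressed as percent inhibition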
MPTP block: mitochondrial permeability transition pore inhibitors, primary screen, biochemical, isolated mouse mitochondria, absorbance; 360,000 compounds, 1.4% hits; Ca2+ swelling absorbance, 30 min; inhibition, % at 10 µM;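 active means inhibition of 50% or more, scaled per plate between neutral and stimulator controls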;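 further: 0% = DMSO wells given calcium and 100% = 1 mM EGTA wells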
Lmaj promast: Leishmania major promastigote growth inhibition, primary screen. Leishmania major promastigotes, resazurin fluorescence viability. inhibition, % at 10 µM. 200,000 compounds, 9% hits. AID 1063, 2008; in the data active means inhibition above about 50%;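 further: promastigotes grown with compound for 44 hours at 28 °C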
DTT redox prof: compounds producing H2O2 with reducing agent – biochemical, NIH compound library profiling, artefact control for MLSCN library redox annotation, primary screen; DTT-dependent redox cycling H2O2, phenol red/HRP absorbance; 100% = 100 µM peroxide control, 0% = buffer; activation, % at 10 µM; 200,000 compounds, 0.03% hits;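 active means activation of at least 50% relative to the plate's high and low controls in the primary single-dose screen; inactive means activation below 50%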;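 further: compound incubated with DTT at 0.8 mM final as the reducing agent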
Hep lipid drop: inhibitors of hepatocyte lipid droplet formation, primary screen, imaging, high-throughput imaging, BODIPY stain | AML12 mouse hepatocytes, oleate lipid droplets | inhibition, % at 6.5 µM | 240,000 compounds, 0.4% hits;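 active means lipid droplet intensity inhibited by at least 50%, with more than 500 cells counted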
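System: AML12 hepatocytes (mouse). Probe or stimulus: oleic acid at 100 µM to induce lipid droplet formation. Times: overnight treatment with compound plus oleate. Detection: Image-based BODIPY and DAPI two-channel analysis. Evaluation: percent inhibition of filter-corrected integrated lipid droplet intensity per well.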
Numbers without * were called inactive; ? = inconclusive; nt = no result shown.

SMILES | T cruzi repl | MPTP block | Lmaj promast | DTT redox prof | Hep lipid drop
CNC(=O)c1cc2cc(OC)ccc2n1CCN(C)C | -6 | -1 | -1 | 13 | nt
Cc1ccccc1-n1c(SCC(=O)N/N=C/c2c(C)nn(-c3ccccc3)c2C)nc2ccccc2c1=O | 56* | -1 | 11 | 0 | 18
Cc1ccsc1C(=O)NCc1ccc(F)cc1 | -12 | 0 | nt | nt | 2
COc1ccc(OC)c(/C=C/c2c([N+](=O)[O-])c(=O)n(C)c(=O)n2C)c1 | 3 | -2 | 47 | 1 | -2
O=C(Cc1ccc(Br)cc1)OCC(=O)c1ccc[nH]1 | nt | 0 | nt | nt | nt
C[n+]1c2n(c3ccccc31)N=C(c1ccccc1)CS2 | 26 | -5 | 98* | 0 | -30
COc1cccc(N2CCN(c3ncnc4c3[nH]c3ccccc34)CC2C)c1 (stereo unspecified) | ? | nt | 90* | -1 | 0
Cc1cc(/C=C2\C(=N)N3N=C(c4ccco4)SC3=NC2=O)c(C)n1Cc1ccccc1 | -5 | 46 | nt | nt | 5
c1nc(N2CCN(Cc3ccc4c(c3)OCO4)CC2)c2[nH]cnc2n1 | -3 | -1 | -1 | 0 | 3
CCCCN(C)CCNC(=O)c1nn(-c2ccc(OC)cc2)c(=O)c2c1c1ccccc1n2C | 61* | 0 | 16 | 0 | -22
COc1cccc(-c2nc(NCc3ccco3)c3ccccc3n2)c1O | 5 | 4 | 5 | 0 | 3
COc1ccc2c(c1)Sc1ccccc1N2 | 44 | 2 | 100* | 0 | 12
Cc1ccccc1N1C(=O)CC(N(O)c2ccccc2)C1=O (stereo unspecified) | -19 | 0 | -8 | -1 | nt
O=C(OC1C2CCC1C1CN(CCc3ccccc3)CC12)c1ccccc1 (stereo unspecified) | 44 | 40 | 51* | -1 | -8
CCCN1CCC(Oc2cccc(C(=O)NCCc3ccccc3)c2)CC1 | 25 | 0 | nt | nt | -23
OC(COc1ccc(CNCCc2ccccc2F)cc1)CN1CCCCC1 (stereo unspecified) | 39 | -1 | 78* | -1 | -6
COCCN(C(=O)COC(=O)/C=C/c1ccc2c(c1)OCO2)c1c(N)n(Cc2ccccc2)c(=O)[nH]c1=O | 3 | 0 | nt | nt | nt
CC1CCN(CCCNC(=O)c2ccc(CSCc3cccc(Cl)c3)o2)CC1 | 24 | 0 | 100* | 0 | 9
COc1cc(CNCc2ccccc2)cc(Cl)c1OC | -5 | 1 | 66* | -4 | -66
CN(CC(=O)Nc1ccccc1C(F)(F)F)C(=O)COc1cccnc1[N+](=O)[O-] | 5 | 1 | -6 | 0 | 18
Cc1ccc(NC(=O)CCc2ccccc2)cc1C | nt | 0 | nt | nt | nt
O=[N+]([O-])c1ccc(-[n+]2ccc3ccccc3c2)c([N+](=O)[O-])c1 | 71* | -2 | nt | nt | nt
CN(C)CCOC(=O)C12CC3CC(C1)CC(C(=O)OCCN(C)C)(C3)C2 | 4 | 0 | nt | nt | 13
CCn1cc(C(=O)O)c(=O)c2cc(F)c(N/N=C/c3ccccc3[N+](=O)[O-])cc21 | 34 | 13 | 78* | 1 | -25
COc1ccc(-c2cnc(SCC(=O)Nc3cc(C)on3)n2Cc2ccco2)cc1 | 1 | 0 | 2 | -1 | -5
SMILES | T cruzi repl | MPTP block | Lmaj promast | DTT redox prof | Hep lipid drop
CN(C)CCC(=O)c1cccc(Br)c1 | 33 | 3 | 52* | -2 | 4
O=C(/C=C/c1cccs1)Nc1cccc(NC(=O)/C=C/c2cccs2)n1 | 43 | 8 | 55* | 1 | -3
CC(C)CCSc1nnc(N)s1 | -18 | 1 | nt | nt | 6
CCCNC(=S)N1CCN(Cc2ccc3c(c2)OCO3)CC1 | -1 | -1 | 8 | -1 | -1
O=C(/C=C/c1ccc(OC2CSC2)cc1)c1ccc(Cl)cc1 | 20 | 6 | 54* | 1 | 7
COc1ccc(Br)c(Cn2c(C)c(C(=O)NCc3ccc(F)cc3)sc2=O)c1 | nt | 2 | nt | nt | nt
CC(C)c1ccc(NC(=S)NNC(=O)c2cccs2)cc1 | 7 | -1 | -8 | -1 | nt
COc1ccc(NC(=O)CCN2CCN(C/C=C/c3ccccc3)CC2)cc1 | 57* | 0 | nt | nt | nt
O=C(NCc1ccco1)c1nn2c(C(F)(F)F)cc(-c3cccs3)nc2c1Br | 19 | -5 | 100* | -1 | -10
Cc1ccccc1CN(c1ccc(C(=O)Nc2ccccc2C(=O)NCc2ccco2)cc1)S(C)(=O)=O | 19 | -2 | 81* | 1 | -11
Cc1ccc2nc3sc(C(=O)NCc4ccco4)c(N)c3cc2c1 | 14 | -1 | 0 | 0 | -4
CCCCNC(=O)c1nc(-c2ccccc2)oc1-c1ccc(Cl)cc1 | nt | 20 | nt | nt | nt
COc1cccc(Nc2cc(C)nc3ccccc23)c1 | 23 | 16 | 88* | 4 | -14
COc1ccccc1NC(=O)NC1(C(=O)N2CCN(C)CC2)CCCCC1 | -4 | -1 | nt | nt | 16
CC(Oc1ccc(Cl)cc1Cl)C(=O)NCCCN1CCOCC1 (stereo unspecified) | -13 | 0 | 90* | -1 | nt
Cc1c(Nc2cc(Cl)c3nonc3c2[N+](=O)[O-])c(=O)n(-c2ccccc2)n1C | nt | 0 | 79* | 1 | -32
CS(=O)(=O)Nc1ccccc1C(=O)Nc1cccc(Cl)c1 | -3 | 28 | -7 | -3 | 6
O=C(NCCN1CCN(Cc2ccc([N+](=O)[O-])cc2)CC1)C(=O)Nc1ccccc1 | -15 | 0 | -2 | -1 | -5
CC1=C(C(=O)OC(C)C)C(c2ccc(N(C)C)cc2)C2=C(CC(C)(C)CC2=O)N1 (stereo unspecified) | -9 | 3 | 23 | -2 | 8
C[n+]1c2n(c3ccccc31)N=C(c1ccc(Br)cc1)CS2 | 45 | 6 | 97* | -1 | -18
COc1ccc(Cl)c2sc(N(CCN(C)C)C(=O)CCS(=O)(=O)c3ccc(C)cc3)nc12 | -4 | 33 | nt | nt | nt
CNC(=O)c1ccc(-c2ccc(Cl)c(Cl)c2)s1 | -1 | 4 | 56* | -2 | -3
CCCCCC(=O)N1C[C@@H](O)[C@H](n2cc(-c3ccc(F)cc3)nn2)C[C@@H]1c1ccccc1 | nt | -1 | nt | nt | nt
Cc1ccc(/C(=N\O)c2oc3c(C)c4oc(=O)cc(C)c4cc3c2C)cc1 | 59* | 0 | 49 | 0 | 0
CC(=O)[C@]1(O)Cc2c(O)c3c(c(O)c2[C@@H](O[C@H]2C[C@H](N)[C@H](O)[C@H](C)O2)C1)C(=O)c1ccccc1C3=O | 55* | nt | nt | nt | nt
C=CCN1C(=O)C(CC(=O)NCC)SC1=Nc1ccccc1CC (stereo unspecified) | 2 | 0 | nt | nt | 4
COc1ccc(Cl)cc1NC(=O)C(C)N1CCN(C/C=C/c2ccccc2)CC1 (stereo unspecified) | 45 | 39 | 62* | 0 | 14
